Source: PubChem
An excerpt weighted towards active compounds, which were near 3.1% of everything screened.
KCNQ1 act = potentiators or activators of human KCNQ1 potassium channel; P51787; CHO-K1 KCNQ1, thallium flux FluxOR fluorescence; stronger effect = higher value; B-score at 10 µM; actives 0.35% (n = 310,000); AID 2648;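 active = fluorescence ratio B-score, a plate-corrected score, at least three library SD, with initial intensity B-score within 5 SD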
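Schedule – 37 °C overnight plating, 90-min dark dye load, 20-min compound pretreatment · System – stable KCNQ1 CHO-K1 line · Probe or stimulus – thallium- and potassium-containing depolarizing buffer · Measured by – kinetic FluxOR fluorescence, 10 s baseline plus 110 s post-stimulus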
KCNK9 inh = inhibitors of human KCNK9 two-pore domain potassium channel | AID 488922 | actives 1.2% (n = 310,000) | HEK293 KCNK9, FluxOR thallium flux fluorescence; stronger effect = lower value | B-score at 10 µM | Q9NPC2;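 active = ratio B-score over 3 SD below the library mean, with starting fluorescence within 5 SD of its mean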;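 also: negative B-score means less thallium flux so channel inhibition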
KCNK3 block = human KCNK3 channel inhibition, primary screen; CHO-KCNK3 thallium flux, FluxOR fluorescence; stronger effect = lower value; actives 0.84% (n = 340,000); B-score at 10 µM;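 active = B-score under library mean minus 4 SD, starting fluorescence ratio at most library mean plus 5 SD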;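 also: more negative B-score means stronger inhibition of thallium flux through KCNK3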
KCNQ1 block = blocks the human KCNQ1 potassium channel; actives 1.3% (n = 310,000); CHO-K1 KCNQ1, FluxOR thallium flux fluorescence; stronger effect = higher value; B-score at 10 µM; P51787; AID 2642;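 active = compounds whose thallium flux B-score, printed positive for inhibition, exceeds three library SD while starting fluorescence stays within three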;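 also: channel opened by potassium depolarization with thallium stimulus after 20 min compound exposure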
hERG rescue = hERG (human) protection from proarrhythmic block. actives 0.51% (n = 310,000). activation (rescue from dofetilide block), less the hit threshold, % at 10 µM. CHO-hERG, FluxOR thallium flux, dofetilide IC70 present. Q12809. AID 1511;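 active = activation above the mean of controls blocked by dofetilide plus 5 SD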;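 also: thallium influx through hERG after potassium depolarization seen as dye fluorescence rise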
KCNK3 confirm = human KCNK3 channel inhibition, confirmation assay. shares compounds with KCNK3 block. CHO-KCNK3 thallium flux, FluxOR fluorescence; 0% buffer, 100% carvedilol maximal block. ratio percent of control, % at 10 µM. actives 99% (n = 2,400). AID 651638;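 active = ratio percent of control, averaged over triplicates, above buffer control mean plus 5 SD, cut at about 64% in these data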;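 also: ratio is the fluorescence rise from min to max over baseline after thallium stimulus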
KCNK3 uninduced = activity in cells without induced KCNK3 expression. shares compounds with KCNK3 block. non-induced KCNK3 parental cells, FluxOR thallium flux; stronger effect = lower value. thallium flux ratio (lower = more inhibition) at 10 µM. actives 40% (n = 2,400). AID 651747;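 active = thallium flux ratio, averaged over three wells, more than 5 SD below the buffer control mean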;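 also: host cells are CHO cells without KCNK3 induction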
A number is an active result; 0 = inactive; - = not tested or not shown.

SMILES	KCNQ1 act	KCNK9 inh	KCNK3 block	KCNQ1 block	hERG rescue	KCNK3 confirm	KCNK3 uninduced
CCOc1ncccc1C(=O)OCC(=O)Nc1cc(S(=O)(=O)N2CCOCC2)ccc1C	0	0	0	0	0	-	-
Cc1ccc(S(=O)(=O)N2CCN(C(=O)COC(=O)COc3ccc(Cl)cc3)CC2)c(C)c1	-	-	0	-	-	-	-
CCOc1cc(/C=C2\C(=O)ON=C2c2ccccc2)cc(Br)c1O	0	0	-8.82	6	0	135.3	0.0977
CC1CCN(C(=O)CN(c2ccc3c(c2)OCCO3)S(=O)(=O)c2ccccc2)CC1	0	0	0	0	0	-	-
Cc1nn(Cc2ccccc2Cl)c(C)c1NC(=O)NC12CC3CC(CC(C3)C1)C2	0	0	-8.9	0	0	119	0.14
CCOc1ccccc1CN1CCNC(=O)C1CC(=O)NC1CCCCCCC1 (stereo unspecified)	0	0	0	0	0	-	-
COc1cccc(Oc2ccc(C(F)(F)F)cc2NC(=O)CCc2nc3ccccc3c(=O)[nH]2)c1	0	-7	0	0	0	97	0
CCc1nnc(SCC(=O)Nc2ccccc2)n1CC1CCCO1 (stereo unspecified)	0	0	-8.7	0	0	79	0.16
CCn1c(C(=O)N2CCc3ccccc3C2)cc2oc3ccccc3c21	0	0	-9.14	7	0	120.3	0.154
FC(F)Sc1ccc(NC(=S)NC2CCCC2)cc1	0	0	-11	0	0	113	0
Cc1ccc(-c2onc(C)c2C)cc1S(=O)(=O)N1CCOc2ccccc21	0	0	-9.8	0	0	126	0.15
Cc1ccc(-c2nc3ccccc3o2)cc1NC(=O)Cc1cccs1	0	0	0	0	0	-	-
CC(C)(C)NC(=O)NC(=O)CSc1ccc(S(=O)(=O)N2CCCCC2)cn1	-	-	0	-	-	-	-
CCCCc1ccc(NC(=O)CSc2nc(=O)n(CCCN3CCOCC3)c3c2CCC3)cc1	0	0	0	0	0	-	-
COC(=O)c1cc(NC(=O)C2(S(=O)(=O)c3ccc(Cl)cc3)CC2)cc(C(=O)OC)c1	0	0	0	0	0	-	-
CCOC(=O)C1CCN(C(=O)Nc2cc(Cl)cc(Cl)c2)CC1	0	0	-9.9	0	0	111	0
CCCCNC(=O)c1cccc2c(=O)c(C)c(-c3ccccc3)oc12	0	0	0	0	0	-	-
c1ccc2c(c1)Cc1ccccc1O2	-	-	0	-	-	-	-
Cc1noc(C)c1COc1ccccc1C(=O)NCc1ccccc1Cl	0	0	-8.82	0	0	104.7	0
CCN(CC(=O)NCc1ccc(Cl)cc1)C(=O)CSCC(=O)Nc1ccc(OC)cc1	0	0	0	0	0	-	-
CCOC(=O)c1cc2c(=O)n3ccccc3nc2n(Cc2ccco2)c1=NC(=O)c1ccccc1OCC	0	0	-8.8	0	0	91	0
C/C(=N\N=C1\NC(=O)C(Cc2ccccc2)S1)c1ccccc1 (stereo unspecified)	0	0	-10	0	0	103	0.16
C=CCOc1ccc(C(=O)n2cc(C(=O)OC)c3ccccc32)cc1	0	0	-9.3	0	0	114	0
COc1ccc(NC(=O)N(C)C[C@H]2Oc3ccc(NS(=O)(=O)c4c(C)noc4C)cc3C(=O)N([C@H](C)CO)C[C@@H]2C)cc1	-	-	0	-	-	-	-
COc1cc(SC)ccc1C(=O)Nc1ccc2ncccc2c1	0	0	0	0	0	-	-
SMILES	KCNQ1 act	KCNK9 inh	KCNK3 block	KCNQ1 block	hERG rescue	KCNK3 confirm	KCNK3 uninduced
Cc1ccc2nc(N/N=C\c3ccc([N+](=O)[O-])o3)nc(-c3ccccc3)c2c1	0	-6.9	-11	7	0	147	0.087
Cc1ccc(NC(=O)N(Cc2ccco2)C(C)c2ccco2)cc1C (stereo unspecified)	0	0	-9	0	0	110	0
Clc1ccc(C2Nc3ccccc3-n3cccc32)cc1 (stereo unspecified)	0	0	-13	0	0	114	0.16
Cn1cccc1C(=O)NC(=O)COC(=O)CCNS(=O)(=O)c1ccc(Cl)cc1	-	-	0	-	-	-	-
O=C(C[C@H]1C/C=C\C[C@@H](Cc2ccc(F)cc2)C(=O)OC[C@H]2CCCN2C1=O)NCCO	-	-	0	-	-	-	-
COc1ccc(C(=O)OCc2cc(C)ccc2C)cc1S(=O)(=O)N1CCCC1	-	-	-14	-	-	93	0
CCOC(=O)c1c(N)sc2c1CCSC2	0	0	-9.55	0	0	71.7	0
CC(c1ccccc1)C1C(C#N)=C(N)SC(N)=C1C#N (stereo unspecified)	0	0	0	0	0	-	-
O=[N+]([O-])c1ccc(O)c2ncccc12	0	0	0	0	0	-	-
COCCN(C(=O)c1ccco1)c1nc(-c2ccccc2)cs1	0	0	-10	0	0	92	0.15
O=C(CSc1nc2ccccc2c(=O)[nH]1)Nc1ccccc1C(F)(F)F	0	0	0	0	0	-	-
CCCNC(=O)CSc1nc2ccccc2c(=O)n1CCC	0	0	-8.8	0	0	86	0
CCOP(=O)(NC12CC3CC(CC(C3)C1)C2)NC12CC3CC(CC(C3)C1)C2	0	0	0	0	0	-	-
O=C(N/C=C/c1ccco1)Nc1cccc(Cl)c1	0	0	-9.3	6	0	94	0.14
CCOC(=O)Cc1csc(NC(=O)COc2c(C)cccc2C)n1	0	0	-13	0	0	93	0
Cc1cn(C2CCCCC2)c(=O)[nH]c1=O	-	-	0	-	-	-	-
COc1ccc(OCCSc2nc(C)nc3ccccc23)cc1	0	0	-12	0	0	123	0
O=C(Nc1cccc(-c2nc3ccccc3c(=O)o2)c1)c1ccccc1	0	0	-8.7	0	0	108	0.16
CC(=O)Oc1c(/C=C(\C#N)C(N)=O)[nH]c2ccccc12	0	0	-9	0	0	101	0.14
O=C(NCC(c1ccco1)N1CCc2ccccc21)c1cccc([N+](=O)[O-])c1 (stereo unspecified)	0	0	0	0	0	-	-
CC(C)(C)c1ccc(C(=O)NCCC(=O)N2CCN(c3ncccn3)CC2)cc1	0	0	-12	0	0	86	0
CN(CC(=O)Nc1ccc(F)c(F)c1F)C(=O)c1ccc2c(c1)S(=O)(=O)N=C1CCCCCN12	0	0	0	0	0	-	-
O=C(NC1CCN(C(=O)N2c3ccccc3Sc3ccccc32)CC1)c1ccccc1Cl	0	-7.3	-10	0	0	109	0
CCn1c(NCc2cc(Br)ccc2NS(=O)(=O)c2ccc(C)cc2)nc2ccccc21	0	0	-11	6	0	120	0
COc1ccc([C@H]2CC(=O)C=C(/C=C/Cc3ccccc3)C2)cc1	-	-	0	-	-	-	-
C=CCn1c(SCC(=O)N(CC)c2c(N)n(Cc3ccccc3)c(=O)[nH]c2=O)nnc1-c1ccccc1OC	-	-	0	-	-	-	-
O=C1N[C@H]2CC=C[C@H]2Nc2ccccc21	-	-	0	-	-	-	-
CCC1(c2ccc(F)cc2)NC(=O)N(CC(=O)Nc2cccc(S(=O)(=O)N3CCOCC3)c2)C1=O (stereo unspecified)	-	-	0	-	-	-	-
